In ChEMBL document CHEMBL3797125, “Discovery of GluN2A-Selective NMDA Receptor Positive Allosteric Modulators (PAMs): Tuning Deactivation Kinetics via Structure-Based Design” (J Med Chem, 2016):
The source made the active and inactive calls. The calls are words filed in the database; no cut-off is given here.

Experiments:
human MDR1 (P-gp) = assay: Efflux ratio of permeability from basolateral to apical over apical to basolateral side in MDCK cells expressing human MDR1; type: ADME, cell-based, Canis lupus familiaris; settings: dog
[1] = target: T1, Glutamate NMDA receptor; GRIN1/GRIN2A (Homo sapiens, UniProt Q05586+Q12879); assay: Positive allosteric modulation of GluN1/GluN2A NMDAR (unknown origin) expressed in Dox-inducible cells at 125 uM measured every 5 mins by BD calcium indicator dye based-fluorescence analysis in presence of glutamate/glycine; type: cell-based
Method in brief: (§1)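 GluN2A-containing NMDAR cell line, harvested, seeded, doxycycline 2 µg/mL overnight with 500 µM ketamine for protection, then washed and loaded with calcium dye for 50 min. Compound added at 2x concentration in 2x EC30 Glu (EC30 set daily from Glu dose-response); saturating Gly throughout; fluorescence recorded over 5 min.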

Glutamate receptor 2 [2] = target: T2, Glutamate receptor 2 (Homo sapiens, UniProt P42262); assay: Positive allosteric modulation of human GluA2 AMPAR flop isomer expressed in Dox-inducible cells at 125 uM measured every 5 mins by BD calcium indicator dye based-fluorescence analysis in presence of glutamate; type: cell-based
Glutamate receptor 2 [3] = target: T2, Glutamate receptor 2; assay: Positive allosteric modulation of human GluA2 AMPAR flip isomer expressed in Dox-inducible cells measured every 5 mins by BD calcium indicator dye based-fluorescence analysis in presence of glutamate; type: cell-based
Glutamate receptor 2 [4] = target: T2, Glutamate receptor 2; assay: Positive allosteric modulation of human GluA2 AMPAR flip isomer expressed in Dox-inducible cells at 125 uM measured every 5 mins by BD calcium indicator dye based-fluorescence analysis in presence of glutamate; type: cell-based
Homo sapiens [5] = species on record: Homo sapiens; assay: Selectivity ratio of EC50 for human GluA2 AMPAR flip isomer to EC50 for GluN1/GluN2A NMDAR (unknown origin) expressed in Dox-inducible cells; type: cell-based
Glutamate receptor 2 [6] = target: T2, Glutamate receptor 2; assay: Positive allosteric modulation of human GluA2 AMPAR flop isomer expressed in Dox-inducible cells measured every 5 mins by BD calcium indicator dye based-fluorescence analysis in presence of glutamate; type: cell-based
[7] = target: T1, Glutamate NMDA receptor; GRIN1/GRIN2A; assay: Positive allosteric modulation of GluN1/GluN2A NMDAR (unknown origin) expressed in Dox-inducible cells measured every 5 mins by BD calcium indicator dye based-fluorescence analysis in presence of glutamate/glycine; type: cell-based; method in brief: as §1
[8] = target: T1, Glutamate NMDA receptor; GRIN1/GRIN2A; assay: Positive allosteric modulation of GluN1/GluN2A NMDAR (unknown origin) expressed in CHO cells assessed as slowing of deactivation kinetics at 100 uM by whole-cell voltage clamp electrophysiological analysis; type: cell-based
Method in brief: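 Automated patch clamp of CHO cells expressing GluN1/GluN2A; sealed in high Mg2+ buffer, recorded whole-cell in zero Mg2+. Preincubation with PAM at 100 µM (or DMSO) plus 100 µM glycine for several minutes, then rapid switch to 100 µM glutamate and back. Tau from monoexponential fit of current decay; fold deactivation = PAM tau / vehicle tau.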

Homo sapiens [9] = species on record: Homo sapiens; assay: Selectivity ratio of EC50 for human GluA2 AMPAR flop isomer to EC50 for GluN1/GluN2A NMDAR (unknown origin) expressed in Dox-inducible cells; type: cell-based
[10] = target: Glutamate NMDA receptor; GRIN1/GRIN2B (Homo sapiens) (UniProt Q05586+Q13224); assay: Positive allosteric modulation of GluN1/GluN2B NMDAR (unknown origin) expressed in Dox-inducible cells at 125 uM measured every 5 mins by BD calcium indicator dye based-fluorescence analysis in presence of glutamate/glycine; type: cell-based
Method in brief: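 Doxycycline-induced (2 µg/mL, overnight, 500 µM ketamine) GluN2B-containing NMDAR cells, loaded with calcium dye for 50 min; compound added at 2x in 2x EC30 Glu, with saturating Gly; fluorescence recorded over 5 min. Max potentiation at 125 µM reported where no EC50 obtained; 30% denotes baseline (EC30 Glu).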

[11] = Lipophilicity, logD of the compound at pH 7.4; type: physicochemical; settings: buffer
[12] = target: T1, Glutamate NMDA receptor; GRIN1/GRIN2A; assay: Positive allosteric modulation of GluN1/GluN2A NMDAR (unknown origin) expressed in CHO cells assessed as slowing of deactivation kinetics at 10 uM by whole-cell voltage clamp electrophysiological analysis; type: cell-based
[13] = Blood clearance in mouse at 0.3 mg/kg, iv; type: ADME, organism-based
[14] = Oral bioavailability in mouse at 10 mg/kg; type: ADME, organism-based; settings: in vivo
Plasma = assay: Fraction unbound in mouse plasma at 10 mg/kg, po measured at 1 hr; type: ADME, organism-based; settings: in vivo
[15] = Half life in mouse at 0.3 mg/kg, iv; type: ADME, organism-based; settings: in vivo
[16] = Protein binding in mouse brain; type: ADME, tissue-based; settings: read-out: PB (converted)
[17] = target: Ionotropic glutamate receptor NMDA 1/2C (Homo sapiens, UniProt Q05586+Q14957); assay: Positive allosteric modulation of GluN1/GluN2C NMDAR (unknown origin) expressed in Dox-inducible cells by BD calcium indicator dye based-fluorescence analysis in presence of glutamate/glycine
[18] = target: Ionotropic glutamate receptor NMDA 1/2D (Homo sapiens, UniProt O15399+Q05586); assay: Positive allosteric modulation of GluN1/GluN2D NMDAR (unknown origin) expressed in Dox-inducible cells by BD calcium indicator dye based-fluorescence analysis in presence of glutamate/glycine
[19] = Plasma protein binding in mouse; type: ADME, cell-free; settings: read-out: PPB (converted)

T2 sequence (P42262 whole entry): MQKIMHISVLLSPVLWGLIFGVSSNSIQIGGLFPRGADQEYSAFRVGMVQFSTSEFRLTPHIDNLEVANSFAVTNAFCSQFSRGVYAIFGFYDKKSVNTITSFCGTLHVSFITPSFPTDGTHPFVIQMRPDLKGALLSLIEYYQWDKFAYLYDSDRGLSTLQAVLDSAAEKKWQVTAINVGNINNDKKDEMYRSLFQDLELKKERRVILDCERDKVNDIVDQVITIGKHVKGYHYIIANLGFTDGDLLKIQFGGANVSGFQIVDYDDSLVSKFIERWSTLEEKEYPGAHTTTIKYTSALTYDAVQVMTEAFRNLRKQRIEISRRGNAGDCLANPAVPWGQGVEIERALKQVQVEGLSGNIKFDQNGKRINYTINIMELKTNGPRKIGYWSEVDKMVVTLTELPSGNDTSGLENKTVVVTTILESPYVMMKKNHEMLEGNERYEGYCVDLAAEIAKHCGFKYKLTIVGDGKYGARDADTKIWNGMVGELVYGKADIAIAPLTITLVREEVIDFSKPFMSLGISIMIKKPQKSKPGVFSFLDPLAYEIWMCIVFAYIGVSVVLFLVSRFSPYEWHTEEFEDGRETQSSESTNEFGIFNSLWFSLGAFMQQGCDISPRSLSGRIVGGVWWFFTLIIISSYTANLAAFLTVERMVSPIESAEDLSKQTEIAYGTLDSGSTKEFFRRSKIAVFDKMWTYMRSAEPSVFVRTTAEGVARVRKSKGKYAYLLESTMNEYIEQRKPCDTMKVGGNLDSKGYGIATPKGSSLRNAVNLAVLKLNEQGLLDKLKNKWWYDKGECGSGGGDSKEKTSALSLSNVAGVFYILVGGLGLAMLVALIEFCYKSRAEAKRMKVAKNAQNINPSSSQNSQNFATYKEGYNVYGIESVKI
Chain of Ionotropic glutamate receptor NMDA 1/2D (O15399 whole entry, other chains not shown): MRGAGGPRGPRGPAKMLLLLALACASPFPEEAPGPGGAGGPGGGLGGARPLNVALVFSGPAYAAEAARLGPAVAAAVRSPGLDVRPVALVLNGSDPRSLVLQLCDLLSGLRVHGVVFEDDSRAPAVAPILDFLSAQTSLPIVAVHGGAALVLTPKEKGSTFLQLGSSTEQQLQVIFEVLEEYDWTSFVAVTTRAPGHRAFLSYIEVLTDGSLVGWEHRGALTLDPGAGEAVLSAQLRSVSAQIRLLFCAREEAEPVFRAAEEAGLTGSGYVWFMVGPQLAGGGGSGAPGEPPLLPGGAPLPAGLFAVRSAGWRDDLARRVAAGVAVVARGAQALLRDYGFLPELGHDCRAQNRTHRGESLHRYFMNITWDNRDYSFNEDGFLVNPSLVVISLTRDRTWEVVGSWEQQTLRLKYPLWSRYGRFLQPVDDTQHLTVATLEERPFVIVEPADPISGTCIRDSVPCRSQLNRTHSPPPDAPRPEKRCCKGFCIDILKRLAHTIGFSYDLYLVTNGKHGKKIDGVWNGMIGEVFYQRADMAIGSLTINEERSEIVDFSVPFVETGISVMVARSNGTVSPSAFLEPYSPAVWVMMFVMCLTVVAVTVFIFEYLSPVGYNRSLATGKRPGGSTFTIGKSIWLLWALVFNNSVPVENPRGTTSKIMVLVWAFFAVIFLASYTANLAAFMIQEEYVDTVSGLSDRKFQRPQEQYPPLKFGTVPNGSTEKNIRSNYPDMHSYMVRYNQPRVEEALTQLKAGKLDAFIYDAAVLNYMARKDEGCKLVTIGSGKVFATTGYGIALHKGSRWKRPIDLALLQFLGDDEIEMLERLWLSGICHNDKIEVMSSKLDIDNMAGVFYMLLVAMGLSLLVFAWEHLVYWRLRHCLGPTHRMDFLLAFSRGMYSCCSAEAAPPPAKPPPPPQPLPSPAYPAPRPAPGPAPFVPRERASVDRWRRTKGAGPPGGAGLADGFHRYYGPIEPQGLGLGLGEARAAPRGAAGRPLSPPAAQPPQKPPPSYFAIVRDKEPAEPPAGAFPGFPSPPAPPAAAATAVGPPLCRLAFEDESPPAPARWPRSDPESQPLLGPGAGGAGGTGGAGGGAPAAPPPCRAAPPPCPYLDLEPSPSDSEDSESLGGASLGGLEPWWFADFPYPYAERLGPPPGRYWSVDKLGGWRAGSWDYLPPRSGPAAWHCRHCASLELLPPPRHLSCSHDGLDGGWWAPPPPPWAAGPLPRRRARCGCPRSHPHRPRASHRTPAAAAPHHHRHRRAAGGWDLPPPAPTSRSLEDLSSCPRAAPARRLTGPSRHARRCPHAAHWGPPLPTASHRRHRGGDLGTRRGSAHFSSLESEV
Chain of Ionotropic glutamate receptor NMDA 1/2C (Q14957 whole entry, other chains not shown): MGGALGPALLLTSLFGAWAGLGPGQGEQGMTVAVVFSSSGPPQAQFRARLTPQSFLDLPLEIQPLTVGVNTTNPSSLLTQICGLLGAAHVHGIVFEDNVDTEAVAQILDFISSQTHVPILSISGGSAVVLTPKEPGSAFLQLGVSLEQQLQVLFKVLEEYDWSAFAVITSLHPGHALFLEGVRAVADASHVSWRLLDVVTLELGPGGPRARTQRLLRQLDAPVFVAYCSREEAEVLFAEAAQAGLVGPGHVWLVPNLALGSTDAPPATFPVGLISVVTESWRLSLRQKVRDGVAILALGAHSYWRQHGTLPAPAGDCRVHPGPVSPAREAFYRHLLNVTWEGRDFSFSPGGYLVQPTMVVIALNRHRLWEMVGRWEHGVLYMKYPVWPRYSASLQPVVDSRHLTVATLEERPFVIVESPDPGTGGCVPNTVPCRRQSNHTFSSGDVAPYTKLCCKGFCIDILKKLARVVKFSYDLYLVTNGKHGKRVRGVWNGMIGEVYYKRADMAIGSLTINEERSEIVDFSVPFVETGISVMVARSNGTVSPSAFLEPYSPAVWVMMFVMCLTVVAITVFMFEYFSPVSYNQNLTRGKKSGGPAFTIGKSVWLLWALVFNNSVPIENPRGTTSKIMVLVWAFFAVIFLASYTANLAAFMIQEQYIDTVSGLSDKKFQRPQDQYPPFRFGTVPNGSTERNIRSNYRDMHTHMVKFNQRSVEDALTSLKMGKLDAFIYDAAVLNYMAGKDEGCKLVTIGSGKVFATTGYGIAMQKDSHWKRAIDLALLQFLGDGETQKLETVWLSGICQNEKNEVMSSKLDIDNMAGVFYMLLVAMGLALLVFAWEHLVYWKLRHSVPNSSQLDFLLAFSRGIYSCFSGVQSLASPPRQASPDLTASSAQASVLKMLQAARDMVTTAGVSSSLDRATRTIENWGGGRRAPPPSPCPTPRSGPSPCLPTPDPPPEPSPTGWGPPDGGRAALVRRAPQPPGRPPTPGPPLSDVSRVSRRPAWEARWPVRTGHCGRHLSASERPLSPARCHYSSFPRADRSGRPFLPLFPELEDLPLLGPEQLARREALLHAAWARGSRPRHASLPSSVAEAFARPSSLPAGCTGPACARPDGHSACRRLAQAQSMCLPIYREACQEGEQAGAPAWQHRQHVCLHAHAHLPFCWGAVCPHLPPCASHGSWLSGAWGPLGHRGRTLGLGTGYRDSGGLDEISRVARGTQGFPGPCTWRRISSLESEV

| SMILES | efflux ratio (human MDR1 (P-gp)) | %max [1] [%] | %max (Glutamate receptor 2 [2]) [%] | EC50 (Glutamate receptor 2 [3]) [µM] | %max (Glutamate receptor 2 [4]) [%] | EC50 (Glutamate receptor 2 [6]) [µM] | EC50 [7] [µM] | further results |
| --- | --- | --- | --- | --- | --- | --- | --- | --- |
| CCNC(=O)c1c(C)sc2nc(Cn3nc(C(F)(F)F)cc3Cl)cc(=O)n12 | 11 | 120 | 16 | 37 | 8 | 73.2 | 0.436 | Ratio EC50 (Homo sapiens [5]): 100 |
| CCNC(=O)c1c(C)sc2nc(COc3ccc(F)cc3)cc(=O)n12 | 2 | 77 | 15 | – | 11 | – | 8.5 | Activity [8]: inactive |
| CCN(Cc1cc(=O)n2nc(C)sc2n1)c1ccc(F)cc1 | 1.4 | 150 | 99 | 3.3 | 92 | 0.83 | 0.9 | %max [10]: 48%; logD [11]: 2.9 |
| CCNC(=O)c1c(C)sc2nc(CN(CC)c3ccc(F)cc3)cc(=O)n12 | 5.1 | 184 | 28 | – | 10 | – | 0.093 | Activity [12]: Active |
| CCCCc1nn2c(=O)cc(CN(CC)c3ccccc3)nc2s1 | – | 91 | 71 | 35.2 | 51 | 23.7 | 9.34 | %max [10]: 40% |

Now those with a lower EC50 [7], led by results:

| efflux ratio (human MDR1 (P-gp)) | %max [1] [%] | %max (Glutamate receptor 2 [2]) [%] | EC50 (Glutamate receptor 2 [3]) [µM] | %max (Glutamate receptor 2 [4]) [%] | EC50 (Glutamate receptor 2 [6]) [µM] | EC50 [7] [µM] | SMILES | further results |
| --- | --- | --- | --- | --- | --- | --- | --- | --- |
| 1.1 | 173 | 55 | – | 13 | 9.4 | 0.088 | CCN(Cc1cc(=O)n2c(C(C)=O)c(C)sc2n1)c1ccc(F)cc1 | Ratio EC50 (Homo sapiens [9]): 100 |
| – | 143 | 22 | 43.1 | 75 | 13 | 0.06 | C=C(C)c1c(C)sc2nc(CN(CC)c3ccc(F)cc3)cc(=O)n12 | Ratio EC50 (Homo sapiens [9]): > 100 |
| 1.1 | – | 88 | 9.1 | 84 | 5.5 | 0.021 | N#C[C@@H]1C[C@H]1c1c(C(F)(F)F)sc2nc(Cn3nc(C(F)(F)F)cc3Cl)cc(=O)n12 | clearance [13]: 26 mL/min/kg; bioavailability [14]: 24%; Cp(f) (Plasma): 17 nM; half-life [15]: 4 h; fraction unbound [16]: 0.014; EC50 [17]: 7.4 µM; EC50 [18]: 6.2 µM; fraction unbound [19]: 0.06 |
